From ChEMBL document CHEMBL1123619, “Isothiourea derivatives of 6-phenyl-2,3,5,6-tetrahydroimidazo[2,1-b]thiazole with broad-spectrum anthelmintic activity” (J Med Chem, 1987)
Calls of active or inactive are those of the source. The calls are words filed in the database; no cut-off is given here.

Legend:
[1] = system: Heligmosomoides polygyrus; assay: Nematocidal activity against Nematospiroides dubius induced necropsy in mouse, oral administration 200 mg/kg; type: functional
Outline: (§1)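 Seven-week-old female LACA mice infected orally with 100 N. dubius L3 larvae; single gavage dose given at day 10 of infection, groups of four mice; necropsy 4 days later; percent activity from worm burdens of treated versus untreated groups.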

Fasciola hepatica = assay: Anthelmintic activity against adult liver fluke (Fasciola hepatica) in sheep following 30 mg/kg p.o.; type: functional; settings: route oral
Outline: (§2)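 Sheep dosed with a single oral dose. Fecal fluke egg output monitored after treatment. Animals necropsied only if the fecal egg count fell. Postmortem Fasciola hepatica burdens compared with untreated control sheep (mean of 10 controls). Single animals per test unless otherwise indicated, with group size given in parentheses. I denotes no effect on fecal fluke egg output.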

Mus musculus [2] = assay: Nematocidal activity against Nematospiroides dubius induced necropsy in mouse, after oral administration of 100 mg/kg; type: functional; outline: as §1
Ovis aries [3] = assay: Anthelmintic activity against adult liver fluke (Fasciola hepatica) in sheep, after peroral administration of 15 mg/kg was determined; type: functional; settings: route oral; outline: as §2
Ovis aries [4] = assay: Anthelmintic activity against adult liver fluke (Fasciola hepatica) in sheep, after peroral administration of 20 mg/kg was determined; type: functional; settings: route oral; outline: as §2
Ovis aries [5] = assay: Anthelmintic activity against adult liver fluke (Fasciola hepatica) in 2 sheep, after peroral administration of 30 mg/kg was determined. Value in parentheses indicate number of animals used; type: functional; settings: route oral; outline: as §2
Ovis aries [6] = assay: Anthelmintic activity against adult liver fluke (Fasciola hepatica) in sheep, after peroral administration of 20 mg/kg; I means no effect on sheep fecal fluke egg output; type: functional, organism-based; design: dose 20 mg/kg; settings: at 20 mg/kg; outline: as §2
Mus musculus [7] = assay: Nematocidal activity against Nematospiroides dubius induced necropsy in mouse, after oral administration of 50 mg/kg of the compound; type: functional; outline: as §1
Ovis aries [8] = assay: Anthelmintic activity against adult liver fluke (Fasciola hepatica) in sheep, after peroral administration of 30 mg/kg was determined. Value in parentheses indicate number of animals used; type: functional; settings: route oral; outline: as §2
Ovis aries [9] = assay: Anthelmintic activity against adult liver fluke (Fasciola hepatica) in sheep, after peroral administration of 30 mg/kg was determined; I means no effect on sheep fecal fluke egg output; type: functional, organism-based; design: dose 30 mg/kg; settings: at 30 mg/kg; outline: as §2
Mus musculus [10] = assay: Nematocidal against Nematospiroides dubius in mouse was determined at 0.5 mg/kg peroral dose of compound; type: functional; settings: route oral; outline: as §1
Mus musculus [11] = assay: Nematocidal against Nematospiroides dubius in mouse was determined at 1 mg/kg peroral dose of compound; type: functional; settings: route oral; outline: as §1
Mus musculus [12] = assay: Nematocidal against Nematospiroides dubius in mouse was determined at 50 mg/kg peroral dose of compound; all animals died at this dose; type: functional, organism-based; design: dose 50 mg/kg; outline: as §1
Mus musculus [13] = assay: Nematocidal against Nematospiroides dubius in mouse was determined at 5 mg/kg peroral dose of compound; type: functional; settings: route oral; outline: as §1
Ovis aries [14] = assay: Toxic activity expressed as the percentage against liver fluke in the sheep at 15 mg/kg peroral administration of dose; type: ADME, organism-based; design: dose 15 mg/kg, route oral; settings: in vivo, po
Outline: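 Fasciola hepatica in sheep, controlled test; animals necropsied only when fecal egg count fell; postmortem fluke burdens compared with untreated control sheep (10 controls).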

Ovis aries [15] = assay: Toxic activity expressed as the percentage against liver fluke in the sheep at 30 mg/kg peroral administration of dose; lethal; type: ADME, organism-based; design: dose 30 mg/kg, route oral; settings: in vivo, po
Ovis aries [16] = assay: Anthelmintic activity against adult fecal fluke egg output in sheep, after peroral administration of 30 mg/kg; I means no effect on sheep fecal fluke egg output; type: functional, organism-based; design: dose 30 mg/kg; settings: at 30 mg/kg; outline: as §2
Mus musculus [17] = assay: Nematocidal activity against Nematospiroides dubius induced necropsy in mouse, after oral administration of 100 mg/kg of the compound; type: functional; outline: as §1
Ovis aries [18] = assay: Anthelmintic activity against adult liver fluke (Fasciola hepatica) in 2 sheep, after peroral administration of 30 mg/kg was determined.; type: functional; settings: route oral; outline: as §2
Ovis aries [19] = assay: Anthelmintic activity against adult liver fluke (Fasciola hepatica) in sheep, after peroral administration of 20 mg/kg was determined; I means no effect on sheep fecal fluke egg output; type: functional, organism-based; design: dose 20 mg/kg; settings: at 20 mg/kg; outline: as §2
Ovis aries [20] = assay: Anthelmintic activity against adult liver fluke (Fasciola hepatica) in sheep, after peroral administration of 30 mg/kg; I means no effect on sheep fecal fluke egg output; type: functional, organism-based; design: dose 30 mg/kg; settings: at 30 mg/kg; outline: as §2
Ovis aries [21] = assay: Anthelmintic activity against adult liver fluke (Fasciola hepatica) in 3 sheep, after peroral administration of 30 mg/kg was determined. Value in parentheses indicate number of animals used; type: functional; settings: route oral; outline: as §2
Mus musculus [22] = assay: Nematocidal activity against Nematospiroides dubius induced necropsy in mouse, after oral administration of 12.5 mg/kg of the compound; type: functional
Outline: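 Female LACA mice (7 weeks) infected orally with 100 N. dubius L3 larvae; single oral dose as solution in PEG 400 on infection day 10, four mice per group; necropsied 4 days later; percent activity by comparing treated and untreated worm burdens.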

Mus musculus [23] = assay: Nematocidal activity against Nematospiroides dubius induced necropsy in mouse, after oral administration of 25 mg/kg of the compound; type: functional; outline: as §1
Ovis aries [24] = assay: Anthelmintic activity against adult liver fluke (Fasciola hepatica) in sheep, after peroral administration of 10 mg/kg was determined; type: functional; settings: route oral; outline: as §2
Ovis aries [25] = assay: Anthelmintic activity against adult liver fluke (Fasciola hepatica) in sheep, after peroral administration of 5 mg/kg was determined; type: functional; settings: route oral; outline: as §2
Ovis aries [26] = assay: Anthelmintic activity against adult liver fluke (Fasciola hepatica) in sheep, after peroral administration of 7.5 mg/kg was determined; type: functional; settings: route oral; outline: as §2

SMILES	Reduction [1]	Activity (Fasciola hepatica)	Reduction (Mus musculus [2])	other results
CS/C(=N\c1cccc(C2CN3CCSC3=N2)c1)Nc1ccc(C)cc1 (stereo not given)	0%	91%	–	–
CS/C(=N\c1cccc(C2CN3CCSC3=N2)c1)Nc1ccc(SC)cc1 (stereo not given)	95%	–	30%	Activity (Ovis aries [3]): 71%; Activity (Ovis aries [4]): 80%; Activity (Ovis aries [5]): 100%
CS/C(=N\c1cccc(C2CN3CCSC3=N2)c1)Nc1ccc(Br)cc1 (stereo not given)	73%	94%	0%	Activity (Ovis aries [4]): 100%
CCS/C(=N\c1cccc(C2CN3CCSC3=N2)c1)Nc1ccccc1 (stereo not given)	92%	97%	–	Activity (Ovis aries [6]): inactive
CS/C(=N\c1cccc(C2CN3CCSC3=N2)c1)Nc1cccc([N+](=O)[O-])c1 (stereo not given)	95%	91%	95%	Activity (Ovis aries [3]): 100%
CS/C(=N\c1cccc(C2CN3CCSC3=N2)c1)Nc1ccc([N+](=O)[O-])cc1 (stereo not given)	100%	–	100%	Reduction (Mus musculus [7]): 95%; Activity (Ovis aries [4]): 85%; Activity (Ovis aries [8]): 94%
CS/C(=N\c1cccc(C2CN3CCSC3=N2)c1)Nc1ccc(C(C)=O)cc1 (stereo not given)	100%	100%	93%	Activity (Ovis aries [3]): 100%
CC(C)S/C(=N\c1cccc(C2CN3CCSC3=N2)c1)Nc1ccccc1 (stereo not given)	0%	–	–	Activity (Ovis aries [9]): inactive
Nc1cccc(C2CN3CCSC3=N2)c1 (stereo not given)	–	–	–	Reduction (Mus musculus [10]): 43%; Reduction (Mus musculus [11]): 99%; Reduction (Mus musculus [12]): all animals died at this dose; Reduction (Mus musculus [13]): 100%; Activity (Ovis aries [14]): 0%; Activity (Ovis aries [15]): lethal
CS/C(=N\c1cccc(C2CN3CCSC3=N2)c1)Nc1cccc(F)c1 (stereo not given)	100%	66%	100%	Reduction (Mus musculus [7]): 64%
CS/C(=N\c1cccc(C2CN3CCSC3=N2)c1)Nc1ccc([S+](C)[O-])cc1 (stereo not given)	97%	100%	33%	Activity (Ovis aries [3]): 14%; Activity (Ovis aries [4]): 66%
CS/C(=N\c1cccc(C2CN3CCSC3=N2)c1)Nc1cccc(Cl)c1 (stereo not given)	99%	91%	87%	Activity (Ovis aries [6]): inactive
c1ccc(C2CN3CCSC3=N2)cc1 (stereo not given) [TETRAMISOLE]	–	–	–	Reduction (Mus musculus [11]): 43%; Reduction (Mus musculus [13]): 57%
CCCS/C(=N\c1cccc(C2CN3CCSC3=N2)c1)Nc1ccccc1 (stereo not given)	64%	–	–	Activity (Ovis aries [16]): inactive
CS/C(=N\c1cccc(C2CN3CCSC3=N2)c1)Nc1ccc(C(F)(F)F)cc1 (stereo not given)	74%	100%	–	Activity (Ovis aries [3]): 100%
CS/C(=N\c1cccc(C2CN3CCSC3=N2)c1)Nc1ccccc1 (stereo not given)	99%	–	–	Activity (Mus musculus [17]): 38%; Activity (Mus musculus [7]): 0%; Activity (Ovis aries [18]): 94%
CCOC(=O)c1ccc(N/C(=N/c2cccc(C3CN4CCSC4=N3)c2)SC)cc1 (stereo not given)	74%	97%	–	Activity (Ovis aries [19]): inactive

SMILES	Reduction [1]	Activity (Fasciola hepatica)	Reduction (Mus musculus [2])	other results
CCCCCCN/C(=N/c1cccc(C2CN3CCSC3=N2)c1)SC (stereo not given)	52%	–	–	Activity (Ovis aries [20]): inactive
CS/C(=N\c1cccc(C2CN3CCSC3=N2)c1)Nc1ccccc1Cl (stereo not given)	23%	–	–	Activity (Ovis aries [20]): inactive
CS/C(=N\c1cccc(C2CN3CCSC3=N2)c1)NC1CCCCC1 (stereo not given)	15%	–	–	Activity (Ovis aries [20]): inactive
CS/C(=N\c1cccc(C2CN3CCSC3=N2)c1)Nc1ccc(Cl)c(Cl)c1 (stereo not given)	0%	63%	0%	–
CS/C(=N\c1cccc(C2CN3CCSC3=N2)c1)Nc1ccccc1C#N (stereo not given)	0%	–	–	Activity (Ovis aries [9]): inactive
CS/C(=N\c1ccccc1)N(C)c1cccc(C2CN3CCSC3=N2)c1 (stereo not given)	0%	–	–	Activity (Ovis aries [9]): inactive
CS/C(=N\c1cccc(C2CN3CCSC3=N2)c1)Nc1cccc(C#N)c1 (stereo not given)	100%	–	54%	Activity (Ovis aries [3]): 63%; Activity (Ovis aries [4]): 100%; Activity (Ovis aries [21]): 100%
CS/C(=N\c1cccc(C2CN3CCSC3=N2)c1)Nc1ccc(Cl)cc1 (stereo not given)	88%	100%	0%	–
CS/C(=N\c1cccc(C2CN3CCSC3=N2)c1)Nc1ccc(S(C)(=O)=O)cc1 (stereo not given)	100%	–	94%	Reduction (Mus musculus [7]): 41%; Activity (Ovis aries [3]): 74%; Activity (Ovis aries [4]): 89%; Activity (Ovis aries [18]): 100%
CS/C(=N\c1cccc(C2CN3CCSC3=N2)c1)Nc1cccc(Br)c1 (stereo not given)	79%	100%	56%	Activity (Ovis aries [3]): 77%; Activity (Ovis aries [4]): 100%
CS/C(=N\c1cccc(C2CN3CCSC3=N2)c1)Nc1ccc(C)c(C)c1 (stereo not given)	0%	85%	–	–
CS/C(=N\c1cccc([C@H]2CN3CCSC3=N2)c1)Nc1ccc(C#N)cc1	100%	–	100%	Reduction (Mus musculus [22]): 66%; Reduction (Mus musculus [23]): 99.9%; Reduction (Mus musculus [7]): 100%; Activity (Ovis aries [24]): 100%; Activity (Ovis aries [25]): 85%; Activity (Ovis aries [26]): 91%
CCCCS/C(=N\c1cccc(C2CN3CCSC3=N2)c1)Nc1ccccc1 (stereo not given)	0%	–	–	Activity (Ovis aries [9]): inactive
COc1ccc(N/C(=N/c2cccc(C3CN4CCSC4=N3)c2)SC)cc1 (stereo not given)	0%	–	–	Activity (Ovis aries [20]): inactive
CCCCCCCCS/C(=N\c1cccc(C2CN3CCSC3=N2)c1)Nc1ccccc1 (stereo not given)	0%	–	–	Activity (Ovis aries [9]): inactive
c1ccc(CS/C(=N\c2cccc(C3CN4CCSC4=N3)c2)Nc2ccccc2)cc1 (stereo not given)	0%	–	–	Activity (Ovis aries [9]): inactive
CS/C(=N\c1cccc(C2CN3CCSC3=N2)c1)Nc1ccc(F)cc1 (stereo not given)	100%	60%	0%	–
